Measured values as given in ChEMBL document CHEMBL3525963, “Tissue distribution and elimination of [14C]apixaban in rats” (Drug Metab Dispos, 2011).

Columns and labels:
Design in all cases: dose 5 mg/kg, dosed compound name [14C]-apixaban, route oral
Settings in all cases: in vivo
Thymus [1] = experiment: Biodistribution in male Sprague-Dawley rat thymus at 5 mg/kg, po administered as single dose measured after 8 hrs; format: ADME, organism-based
Rattus norvegicus [2] = experiment: Biodistribution in pregnant Sprague-Dawley rat amnion at 5 mg/kg, po administered as single dose measured after 8 hrs; format: ADME, organism-based
Rattus norvegicus [3] = experiment: Biodistribution in male Sprague-Dawley rat bone marrow at 5 mg/kg, po administered as single dose measured after 0.5 hrs; format: ADME, organism-based
Method in brief: (§1)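 Fasted male rats, 225-252 g, received [14C]apixaban by single oral gavage at 100 μCi/kg in 0.5% Tween 80/Labrafil. One rat was killed per time point and the carcass frozen. Tissue radioactivity was quantified by QWBA (40 µm sagittal sections, phosphor plate, [14C]glucose calibration) as µg eq apixaban/g, with LLOQ 0.037 μg eq/g.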

Thymus [4] = experiment: Biodistribution in female Sprague-Dawley rat thymus at 5 mg/kg, po administered as single dose measured after 1 hr; format: ADME, organism-based
Method in brief: (§2)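 [¹⁴C]Apixaban given by oral gavage at 5 mg/kg (100 μCi/kg) in 0.5% Tween 80 in Labrafil (1.0 mg/mL dosing solution) to rats fasted overnight through 4 h post-dose. One rat per time point; carcass frozen in hexane/dry ice. Quantitative whole-body autoradiography used 40 µm sagittal sections and a phosphor imaging plate calibrated with [¹⁴C]glucose standards (0.001–6.5 μCi/g). Read-out in µg eq apixaban/g; LLOQ 0.037 μg eq/g.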

Rattus norvegicus [5] = experiment: Biodistribution in female Sprague-Dawley rat brown fat at 5 mg/kg, po administered as single dose measured after 0.5 hrs; format: ADME, organism-based, Brown adipose tissue
Method in brief: (§3)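 [14C]apixaban (20 μCi/mL in dosing solution) in 0.5% Tween 80 in Labrafil given by oral gavage to fasted female rats, 206-213 g, at 100 μCi/kg. One rat per time point was euthanized and snap-frozen. Sagittal 40 µm whole-body sections were read by QWBA phosphor imaging against [14C]glucose standards. Results are in µg eq apixaban/g, with LLOQ 0.037 μg eq/g.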

Harderian gland = experiment: Biodistribution in male Sprague-Dawley rat harderian gland at 5 mg/kg, po administered as single dose measured after 24 hrs; format: ADME, organism-based
Method in brief: (§4)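 Fasted male SD rats (225-252 g) each received one oral gavage dose of [14C]apixaban, 5 mg/kg (100 μCi/kg), in 0.5% Tween 80/Labrafil vehicle. One rat was killed per time point, from 0.5 to 168 h. Frozen carcasses were cut into 40 µm sagittal whole-body sections and read by QWBA phosphor imaging against [14C]glucose calibrants. Results are in µg apixaban eq/g; BLQ <0.037 µg eq/g.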

Brain [6] = experiment: Biodistribution in male Sprague-Dawley rat brain at 5 mg/kg, po administered as single dose measured after 24 hrs; format: ADME, organism-based
Spleen = experiment: Biodistribution in female Sprague-Dawley rat spleen at 5 mg/kg, po administered as single dose measured after 72 hrs; format: ADME, organism-based
Method in brief: (§5)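 Quantitative whole-body autoradiography was run after a single 5 mg/kg (100 μCi/kg) oral gavage to fasted female or pregnant SD rats, one rat per time point. Carcasses were frozen in hexane/dry ice, and 40 µm sagittal sections were dried at −20°C for at least 48 h. Sections were exposed to a phosphor plate alongside [14C]glucose standards (0.001–6.5 µCi/g). Results are µg eq/g, with LLOQ 0.037 µg eq/g.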

Rattus norvegicus [7] = experiment: Biodistribution in pregnant Sprague-Dawley rat kidney cortex at 5 mg/kg, po administered as single dose measured after 1 hr; format: ADME, organism-based
Liver [8] = experiment: Biodistribution in female Sprague-Dawley rat liver at 5 mg/kg, po administered as single dose measured after 0.5 hrs; format: ADME, organism-based; method in brief: as §5
Rattus norvegicus [9] = experiment: Biodistribution in male Sprague-Dawley rat brown fat at 5 mg/kg, po administered as single dose measured after 8 hrs; format: ADME, organism-based, Brown adipose tissue; method in brief: as §1
Muscle tissue = experiment: Biodistribution in male Sprague-Dawley rat muscle at 5 mg/kg, po administered as single dose measured after 1 hr; format: ADME, organism-based
Method in brief: (§6)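 [14C]apixaban (1.0 mg/mL, 20 μCi/mL) in 0.5% Tween 80 in Labrafil, given by oral gavage at 100 μCi/kg to male rats (225-252 g) fasted overnight through 4 h post-dose. One rat per time point. Carcasses frozen in hexane/dry ice and cut into 40 µm sagittal sections. QWBA read on phosphor plates against [14C]glucose standards, reported as µg eq/g. LLOQ 0.037 µg eq/g.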

Thymus [10] = experiment: Biodistribution in pregnant Sprague-Dawley rat thymus at 5 mg/kg, po administered as single dose measured after 8 hrs; format: ADME, organism-based
Rattus norvegicus [11] = experiment: Biodistribution in female Sprague-Dawley rat salivary gland at 5 mg/kg, po administered as single dose measured after 0.5 hrs; format: ADME, organism-based; method in brief: as §3
Rattus norvegicus [12] = experiment: Biodistribution in fetal kidney of pregnant Sprague-Dawley rat at 5 mg/kg, po administered as single dose measured after 1 hr; format: ADME, organism-based
Method in brief: (§7)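 Pregnant rats, 270-319 g and fasted overnight, received [14C]apixaban by oral gavage at 100 μCi/kg in 0.5% Tween 80/Labrafil. One dam per time point was euthanized and frozen in hexane/dry ice. Fetal tissue radioactivity was measured by QWBA on 40 µm sagittal sections calibrated with [14C]glucose standards. Values are in µg eq/g, with LLOQ 0.037 μg eq/g.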

Lung = experiment: Biodistribution in male Sprague-Dawley rat lung at 5 mg/kg, po administered as single dose measured after 4 hrs; format: ADME, organism-based; method in brief: as §6
Heart = experiment: Biodistribution in male Sprague-Dawley rat heart at 5 mg/kg, po administered as single dose measured after 72 hrs; format: ADME, organism-based; method in brief: as §4
Rattus norvegicus [13] = experiment: Biodistribution in pregnant Sprague-Dawley rat pituitary gland at 5 mg/kg, po administered as single dose measured after 4 hrs; format: ADME, organism-based
Brain [14] = experiment: Biodistribution in male Sprague-Dawley rat brain at 5 mg/kg, po administered as single dose measured after 8 hrs; format: ADME, organism-based
Rattus norvegicus [15] = experiment: Biodistribution in fetal kidney of pregnant Sprague-Dawley rat at 5 mg/kg, po administered as single dose measured after 0.5 hrs; format: ADME, organism-based; method in brief: as §7
Pancreas [16] = experiment: Biodistribution in female Sprague-Dawley rat pancreas at 5 mg/kg, po administered as single dose measured after 1 hr; format: ADME, organism-based; method in brief: as §2
Rattus norvegicus [17] = experiment: Biodistribution in female Sprague-Dawley rat bone marrow at 5 mg/kg, po administered as single dose measured after 0.5 hrs; format: ADME, organism-based; method in brief: as §3
Rattus norvegicus [18] = experiment: Biodistribution in female Sprague-Dawley rat pituitary gland at 5 mg/kg, po administered as single dose measured after 4 hrs; format: ADME, organism-based; method in brief: as §3
Pancreas [19] = experiment: Biodistribution in male Sprague-Dawley rat pancreas at 5 mg/kg, po administered as single dose measured after 24 hrs; format: ADME, organism-based; method in brief: as §6
Liver [20] = experiment: Biodistribution in pregnant Sprague-Dawley rat liver at 5 mg/kg, po administered as single dose measured after 0.5 hrs; format: ADME, organism-based
Method in brief: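 Fasted pregnant SD rats (n=6, 270-319 g) each received one oral gavage dose of [14C]apixaban, 5 mg/kg (100 μCi/kg), in 0.5% Tween 80/Labrafil. One rat was killed at each of 0.5, 1, 4, 8, 24 and 48 h. Carcasses were frozen in hexane/dry ice, cut into 40 µm sagittal sections, exposed to phosphor plates and quantified against [14C]glucose standards as µg eq/g. LLOQ was 0.037 µg eq/g.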

Rattus norvegicus [21] = experiment: Biodistribution in fetal blood of pregnant Sprague-Dawley rat at 5 mg/kg, po administered as single dose measured after 24 hrs; format: ADME, organism-based; method in brief: as §5

`COc1ccc(-n2nc(C(N)=O)c3c2C(=O)N(c2ccc(N4CCCC[14C]4=O)cc2)CC3)cc1` gave a Radiolabel recovery (Thymus [1]) of 0.06 ugequiv/g, a Radiolabel recovery (Rattus norvegicus [2]) of 2.12 ugequiv/g and a Radiolabel recovery (Rattus norvegicus [3]) of 0.26 ugequiv/g. For the same compound, the Radiolabel recovery (Thymus [4]) was 0.27 ugequiv/g, the Radiolabel recovery (Rattus norvegicus [5]) was 0.48 ugequiv/g and the Radiolabel recovery (Harderian gland) was “Not detected assumed BLQ”. For the same compound, the Radiolabel recovery (Brain [6]) was < 0.037 ugequiv/g, the Radiolabel recovery (Spleen) was “Not detected assumed BLQ” and the Radiolabel recovery (Rattus norvegicus [7]) was 2.03 ugequiv/g. It also gave a Radiolabel recovery (Liver [8]) of 2.67 µgequiv/g, a Radiolabel recovery (Rattus norvegicus [9]) of 0.07 ugequiv/g and a Radiolabel recovery (Muscle tissue) of 0.43 ugequiv/g. It also gave a Radiolabel recovery (Thymus [10]) of 0.05 ugequiv/g, a Radiolabel recovery (Rattus norvegicus [11]) of 0.28 ugequiv/g and a Radiolabel recovery (Rattus norvegicus [12]) of 0.2 ugequiv/g. For the same compound, the Radiolabel recovery (Lung) was 0.64 ugequiv/g, the Radiolabel recovery (Heart) was “Not detected assumed BLQ” and the Radiolabel recovery (Rattus norvegicus [13]) was 0.75 ugequiv/g. For the same compound, the Radiolabel recovery (Brain [14]) was < 0.037 ugequiv/g, the Radiolabel recovery (Rattus norvegicus [15]) was 0.24 ugequiv/g and the Radiolabel recovery (Pancreas [16]) was 0.62 ugequiv/g. The Radiolabel recovery (Rattus norvegicus [17]) was 0.29 ugequiv/g, the Radiolabel recovery (Rattus norvegicus [18]) was 0.48 ugequiv/g and the Radiolabel recovery (Pancreas [19]) was < 0.037 ugequiv/g. The Radiolabel recovery (Liver [20]) was 6.77 ugequiv/g and the Radiolabel recovery (Rattus norvegicus [21]) was “Not detected assumed BLQ”.
